These results are taken from ChEMBL document CHEMBL1145798, “Deoxyribonucleoside 2'- or 3'-mixed disulfides: prodrugs to target ribonucleotide reductase and/or to inhibit HIV reverse transcription” (J Med Chem, 2003).

SMILES strings stand for the structures. The source made the active and inactive calls. No cut-off for these calls is given here.

In general, IC50 refers to the concentration that gives 50% inhibition. Low readings indicate higher potency, high ones lower potency.

In one assay the test system is MOLT-4 (Homo sapiens). The assay is described as follows: Antiproliferative activity was determined against human T-lymphocyte cells -Molt4/C8.
Assay [1] has as its system Human immunodeficiency virus 2. The assay is described as follows: Effective concentration against cytopathicity of HIV-2 strain (ROD) in CEM cell line. The assay is classed as functional, organism-based. The note with it: Human immunodeficiency virus 2, CCRF-CEM. A digest of the protocol: (§1)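 HIV-1 or HIV-2 (ROD) infected CEM cell cultures. EC50 is the compound concentration that protects cells against virus-induced cytopathicity by 50%.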

The subject of assay [2] is CCRF-CEM. The assay is described as follows: Antiproliferative activity was determined against human T-lymphocyte cells-CEM. The assay is classed as functional, cell-based. Put shortly: (§2)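 Cytostatic assay on proliferating cell cultures (human CEM, Molt4/C8; murine L1210, FM3A). IC50 is the compound concentration that inhibits cell proliferation by 50%.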
Another assay concerns FM3A (Mus musculus). The assay is described as follows: Antiproliferative activity was determined against murine mammary carcinoma cells (FM3A).
Another assay relates to L1210. The assay is described as follows: Antiproliferative activity was determined against murine leukemia cells (L1210). It is filed as functional, cell-based. The settings on record: Mus musculus. Put shortly:
as §2

Assay [3] has as its system Human immunodeficiency virus 1. The assay is described as follows: Effective concentration against cytopathicity of HIV-1 strain (HTLV IIIB) in CEM cell line. It is filed as functional, organism-based. The note with it: Human immunodeficiency virus 1, CCRF-CEM. Put shortly: as §1
Another assay relates to MOLT-4. The assay is described as follows: Antiproliferative activity was determined against human T-lymphocyte cells -Molt4/C8. The assay is classed as functional, cell-based. A digest of the protocol:
as §2

The test system of assay [4] is CCRF-CEM. The assay is described as follows: Cytotoxicity was determined towards CEM/SS cells (MTT). The assay is classed as functional. The settings on record: Homo sapiens. A digest of the protocol:
(§3)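 Cytotoxicity in CEM/SS cells measured by MTT read-out, reported as CC50.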

A further assay concerns FM3A. The assay is described as follows: Antiproliferative activity was determined against murine mammary carcinoma cells (FM3A). It is filed as functional, cell-based. The note with it: Mus musculus. A digest of the protocol: as §2
Assay [5] relates to CCRF-CEM. The assay is described as follows: Concentration required to lower intracellular dATP levels in CEM/SS cells. It is filed as functional, Homo sapiens. Put shortly: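 CEM/SS cells exposed for 24 h at 37 °C across a dose range, then counted. dATP was measured in methanolic cell extracts by an enzymatic assay, elongation of radiolabeled oligonucleotide primers annealed to complementary templates, expressed per million viable cells. IC(dATP-50) is the concentration that depletes intracellular dATP by 50%. Mean ± SD of at least two independent experiments.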

Assay [6] has as its system CCRF-CEM. The assay is described as follows: Cytotoxicity was determined towards CEM/SS cells using MTT assay. The assay is classed as functional. The note with it: Homo sapiens. A digest of the protocol:
as §3

The subject of assay [7] is MT4. The assay is described as follows: Effective dose against HIV-1 strain (HTLV IIIB) in infected MT-4 cell line. It is filed as functional. The settings on record: Homo sapiens, read-out: ED50 (the source's name).
In assay [8] the test system is MT4. The assay is described as follows: Effective dose against HIV-1 strain (HTLV IIIB) in MT-4 cell line; Not active. The note with it: Homo sapiens. It is filed as functional, cell-based.
Assay [9] relates to MT4. The assay is described as follows: Cytotoxicity towards infected MT-4 cell line. It is filed as functional. The note with it: Homo sapiens, read-out: CD50 (the source's name).
In assay [10] the test system is Human immunodeficiency virus 1. The assay is described as follows: Inhibitory activity against HIV-1 strain (HTLV IIIB) in MT-4 cell line. The assay is classed as functional. The note with it: Human immunodeficiency virus 1, MT4; read-out: ED50 (the source's name).

For `Cc1cn([C@H]2C[C@H](S)[C@@H](CO)O2)c(=O)[nH]c1=O`, the IC50 in the assay on MOLT-4 (Homo sapiens), with CCRF-CEM [2], with FM3A (Mus musculus) and in the assay with L1210 was more than 770 µM throughout. In addition, the EC50 in assay [1] and in [3] was more than 390 µM each time.

Regarding `Cc1cn([C@H]2C[C@H](N=[N+]=[N-])[C@@H](CO)O2)c(=O)[nH]c1=O` [ZIDOVUDINE], the IC50 in the assay with MOLT-4 and in the assay on CCRF-CEM [2] was more than 375 µM throughout. In addition, the EC50 in [3] was 0.004 µM.

For the compound `CSS[C@H]1C[C@H](n2cc(C)c(=O)[nH]c2=O)O[C@@H]1CO`, the 50% inhibitory concentration (IC50) in the assay on MOLT-4 amounted to 25 µM; in the assay on CCRF-CEM [2] it was 155 µM; with L1210 it was 37 µM; with FM3A, 280 µM. The same compound came in with a CC50 in the assay on CCRF-CEM [4] of 120 µM. The EC50 in assay [1] turned out to be 37 µM; in assay [3], 10 µM.

Take `CSS[C@H]1C(O)[C@@H](CO)O[C@H]1n1ccc(=O)[nH]c1=O` (stereo partly drawn): the IC50 in the assay on MOLT-4 was 220 µM; with CCRF-CEM [2], 160 µM; with L1210, 320 µM; with FM3A, more than 650 µM. The EC50 in [1] and in [3] was more than 65 µM throughout.

In the assay with CCRF-CEM [5], `CSS[C@H]1C(O)[C@@H](CO)O[C@H]1n1ccc(N)nc1=O` (stereo partly drawn) showed an ICdATP-50 of 50 µM. In addition, the IC50 with MOLT-4 was 255 µM; in the assay on CCRF-CEM [2], 82 µM; with L1210, 350 µM; with FM3A, more than 650 µM. Further, the CC50 in the assay with CCRF-CEM [6] came to 330 µM. The EC50 in [1] and in [3] was more than 65 µM in each case.

The compound `CCCSS[C@H]1C(O)[C@@H](CO)O[C@H]1n1ccc(N)nc1=O` (stereo partly drawn) registered an ICdATP-50 in the assay with CCRF-CEM [5] of 50 µM.

As to `Nc1ccn([C@@H]2O[C@H](CO)C(O)[C@@H]2S)c(=O)n1` (stereo partly drawn), the IC50 in the assay on MOLT-4 is 650 µM; in the assay with CCRF-CEM [2], 305 µM; with L1210 it was 670 µM; in the assay on FM3A, more than 675 µM. The EC50 in assay [1] and in assay [3] was more than 340 µM in each case.

With `Cc1cn([C@H]2C[C@H](SS[C@H]3C[C@H](n4cc(C)c(O)nc4=O)O[C@@H]3CO)[C@@H](CO)O2)c(=O)nc1O`, the IC50 with MOLT-4 was 325 µM; in the assay on CCRF-CEM [2], more than 390 µM; with L1210, more than 390 µM; in the assay on FM3A it was more than 390 µM. Moreover, the results for the EC50 (in the assay on MT4 [7]; in assay [1]; in assay [3]) were 16 µM, 60 µM and 50 µM, respectively. Besides, the NA result in the assay on MT4 [8] is “inactive”. Further, the CC50 in the assay on MT4 [9] amounted to 34 µM.

On to `Nc1ccn([C@H]2C[C@H](S)[C@@H](CO)O2)c(=O)n1`, for which the EC50 in assay [10] worked out at 20 µM.

Take `C[C@H](Cn1cnc2c(N)ncnc21)OCP(=O)(O)O` [TENOFOVIR ANHYDROUS]: the IC50 in the assay on MOLT-4, in the assay with CCRF-CEM [2], with L1210 and in the assay with FM3A was more than 350 µM throughout. The EC50 in assay [1] was determined as 3 µM; in assay [3], 4.2 µM.
